# Test results as given in ChEMBL document CHEMBL3227967, “Quantitative structure-activity relationships in 1-aryl-2-(alkylamino)ethanol antimalarials” (J Med Chem, 1979).
# Tested on: not listed separately
# Experiment: Lipophilicity, log P of the compound in 0.1 N HCl solution
# Assay type: physicochemical
# Conditions: 0.1 N HCl solution; read-out: logP
# Summary of the method: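 Partition coefficients of the hydrochloride salts were measured from 0.1 N HCl solution unless a footnote says otherwise. Some entries were not measured. They were calculated by adding the Δlog P of the corresponding phenanthrene analogues to the measured log P of a reference hydrochloride.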
row,SMILES,logP
1,CCCCN(CCCC)CC(O)c1cccc2cc(Cl)ccc12 (centres undefined),2.19
2,CCN(CC)CC(O)c1cc2ccccc2c2ccccc12 (centres undefined),1.37
3,CCCCN(CCCC)CC(O)c1ccc2cc(OC)c(Cl)cc2n1 (centres undefined),1.73
4,OC(CN1C=COC=C1)c1cc(-c2ccc(F)cc2)nc2cc(F)ccc12 (centres undefined),0
5,Cc1cc(C)c2ncc(C(O)CC3CCCCN3)cc2c1 (centres undefined),1.17
6,Cc1cc(C(O)CN2CCCCCC2)c2nc(-c3ccccc3)ccc2c1 (centres undefined),3.47
7,CCCCN(CCCC)CC(O)c1c(Br)c(-c2ccccc2)nc2ccccc12 (centres undefined),3.86
8,OC(CN1CCCCCC1)c1cccc2ccc(-c3ccccc3)nc12 (centres undefined),2.91
9,CCCCN(CCCC)CC(O)c1cc(-c2ccc(Cl)cc2)c2cc(Cl)cc(Cl)c2n1 (centres undefined),5.13
10,CCCCCCCCCCN(CCCCCCCCCC)CC(O)c1ccc(Cl)c2ccccc12 (centres undefined),8.13
11,O=C(O)c1ccc2cc(C(O)CC3CCCCN3)c3ccc(C(F)(F)F)cc3c2c1 (centres undefined),2.14
12,CCCCN(CCCC)CC(O)c1cnc2c(Cl)cc(Cl)cc2c1Cl (centres undefined),3.17
13,OC(CNC12CC3CC(CC(C3)C1)C2)c1cc(-c2ccc(F)cc2)nc2cc(F)ccc12 (centres undefined),3.84
14,CCN(CC)CC(O)c1cc(-c2ccccc2)nc2ccccc12 (centres undefined),0.94
15,OC(c1cc2ccccc2c2ccccc12)C1CCCCN1 (centres undefined),2.01
16,CCCCCCCN(CCCCCCC)CC(O)c1cc(-c2ccccc2)nc(-c2ccccc2)c1 (centres undefined),7.11
17,CCCCCCCN(CCCCCCC)CC(O)c1cc2ccccc2c2cnccc12 (centres undefined),4.03
18,CCCNCC(O)c1cc2ccccc2c2ccccc12 (centres undefined),1.86
19,CCCCCCN(CCCCCC)CC(O)c1cc(OC)c2cc(Cl)cc(Cl)c2n1 (centres undefined),4.38
20,CCCCN(CCCC)CC(O)c1c(C)c(-c2ccc(C)cc2C)nc2c1ccc1ccccc12 (centres undefined),6
21,CCC1C[N+]2(c3ccnc4ccc(OC(C)CO)cc34)CCC1CC2 (centres undefined),2.31

row,SMILES,logP
1,CCCNCC(O)c1cc(-c2ccccc2)nc(-c2ccccc2)c1 (centres undefined),3.03
2,CN(C)CC(O)c1cc2ccccc2c2ccccc12 (centres undefined),1.08
3,CNCC(O)c1cc(-c2ccccc2)nc2ccccc12 (centres undefined),0.55
4,COc1ccc2nccc(C(O)CC3CCC(/C=C/Br)CN3)c2c1 (centres undefined),1.71
5,CCCN(CCC)CC(O)c1cc(-c2ccccc2)nc(-c2ccccc2)c1 (centres undefined),3.29
6,CCCCN(CCCC)CC(O)c1cc(-c2ccccc2)nc2ccccc12 (centres undefined),2.57
7,CNCC(O)c1cc(-c2ccccc2)nc(-c2ccccc2)c1 (centres undefined),2.15
8,C=CCN(CC=C)CC(O)c1cc2ccccc2c2ccccc12 (centres undefined),0.59
9,OC(c1cc(-c2ccccc2)nc2ccccc12)C1CCCCN1 (centres undefined),1.58
10,CCCCCCCN(CCCCCCC)CC(O)c1cc2ccc(Cl)cc2c2cccnc12 (centres undefined),4.74
11,CCCCCCCN(CCCCCCC)CC(O)c1cc(-c2ccc(Br)cc2)nc(-c2ccc(Br)cc2)c1 (centres undefined),8.83
12,CCCCCN(CCCCC)CC(O)c1cc(-c2ccccc2)nc2ccccc12 (centres undefined),3.58
13,OC(CN1C=CN(c2ccccc2)C=C1)c1cc(-c2ccc(Cl)cc2)nc2cc(Cl)ccc12 (centres undefined),5.4
14,CCCCN(CCCC)CC(O)c1cc2ccccc2c2ccccc12 (centres undefined),3
15,N#CCCN(CCC#N)CC(O)c1cc2ccccc2c2ccccc12 (centres undefined),0.37
16,CC(=O)N1CCCCC1CC(O)c1cc(C23CC4CC(CC(C4)C2)C3)nc2c(Cl)cc(Cl)cc12 (centres undefined),4.29
17,CCN(CC)CC(O)c1ccc(Cl)c2ccccc12 (centres undefined),0.56
18,CCNCC(O)c1cc2ccccc2c2ccccc12 (centres undefined),1.42
19,OC(CC1CC2CCC(CC2)C1)c1cc2ccccc2c2cc(Br)ccc12 (centres undefined),3.74
20,CCCCN(CCCC)CC(O)c1c(Cl)cc(Cl)c2ncccc12 (centres undefined),2.46
21,CCCCN(CCCC)CC(O)c1cnc2cc(Cl)ccc2c1Cl (centres undefined),2.46

# Tested on: Plasmodium berghei
# Experiment: Antimalarial activity against Plasmodium berghei
# Assay type: functional
# Conditions: not given
row,SMILES,log(1/C)
1,OC(CC1CCCCN1)c1cc(-c2ccc(F)cc2)nc2cc(F)ccc12 (centres undefined),2.32
2,OC(CC1CCCCN1)c1cc(C(F)(F)F)nc2c1cc(Cl)c1ccccc12 (centres undefined),3.43
3,CCCCN(CCCC)CC(O)c1cc(C(C)(C)C)nc2ccc(C)cc12 (centres undefined),2.53
4,OC(CN1CCN(c2ccccc2)CC1)c1cc(-c2ccccc2)nc2c(Cl)cc(Cl)cc12 (centres undefined),2.66
5,CCCCCCN(CCCCCC)CC(O)c1cc(-c2ccc(Cl)c(Cl)c2)nc2ccc(OC)cc12 (centres undefined),3.35
6,CCCCN(CCCC)CC(O)c1cc(-c2ccc(Br)cc2)nc(-c2ccc(C(F)(F)F)cc2)c1 (centres undefined),3.62
7,CCCCCCN(CCCCCC)CC(O)c1cc(-c2ccccc2)nc2c(Cl)cc(Cl)cc12 (centres undefined),3.35
8,CCN(CC)CCC(O)c1cc2ccc(C(F)(F)F)cc2c2cc(C(F)(F)F)ccc12 (centres undefined),4.12
9,CCCN(CCC)CC(O)c1cc2ccc(C(F)(F)F)cc2c2ccsc12 (centres undefined),2.82
10,CCCCCCCN(CCCCCCC)CC(O)c1cc2ccc(F)cc2c2ccccc12 (centres undefined),2.32
11,CCCCN(CCCC)CC(O)c1c(OC)c2cc(Cl)ccc2c2ccc(Cl)cc12 (centres undefined),3.71
12,OC(CC1CCCCN1)c1cc(-c2ccc(Cl)cc2)nc2c(Cl)cc(Cl)cc12 (centres undefined),3.97
13,CN1CCCC1CC(O)c1cc2ccc(Cl)cc2c2cc(Cl)ccc12 (centres undefined),3.46
14,CCCCN(CCCC)CC(O)c1cc2c(Br)cc(Br)cc2c2cc(Br)ccc12 (centres undefined),4.19
15,OC(CC1CCCCN1)c1cc(-c2ccccc2)nc2c(Cl)cc(Cl)cc12 (centres undefined),3.9
16,OC(CC1CCCCN1)c1cc2cc(Br)ccc2c2cc(Br)ccc12 (centres undefined),4.13
17,CCCCCCCCNCC(O)c1cc(-c2ccc(C(F)(F)F)cc2)nc(-c2ccc(C(F)(F)F)cc2)c1 (centres undefined),3.76
18,CCCCNCC(O)c1cc(C(F)(F)F)nc2c(C(F)(F)F)cccc12 (centres undefined),3.65
19,CCCNCC(O)c1cc(C(F)(F)F)nc2c(C(F)(F)F)cccc12 (centres undefined),2.92
20,CCCCN(CCCC)CC(O)c1ccc2ccc3cccc(C(F)(F)F)c3c2c1 (centres undefined),2.23
21,CN1CCN(CC(O)c2cc(-c3ccccc3)nc3c(Cl)cc(Cl)cc23)CC1 (centres undefined),2.48

row,SMILES,log(1/C)
1,CCCCN(CCCC)CC(O)c1cc(Oc2ccc(Cl)c(Cl)c2)cc2c(Cl)cc(Cl)cc12 (centres undefined),2.49
2,CCCCCCCN(CCCCCCC)CC(O)c1cc2ccc(Cl)cc2c2ccccc12 (centres undefined),2.44
3,CCCCNCC(O)c1cc2c(Cl)cc(Cl)cc2c2cc(C(F)(F)F)ccc12 (centres undefined),4.48
4,OC(CC1CCCCN1)c1cc2c(Cl)cc(Cl)cc2c2cc(Cl)ccc12 (centres undefined),4.12
5,OC(CC1CCCCN1)c1cc2ccc(Cl)c(Cl)c2c2cc(C(F)(F)F)ccc12 (centres undefined),4.4
6,C=C[C@H]1CN2CC[C@H]1C[C@H]2[C@H](O)c1ccnc2ccc(OC)cc12 [QUININE],2.06
7,CCCC(CCC)N(CC(O)c1cc(-c2ccc(C(F)(F)F)cc2)nc(-c2ccc(C(F)(F)F)cc2)c1)C(CCC)CCC (centres undefined),4.15
8,OC(CC1CCCCN1)c1c2c(nc3c(Cl)cc(Cl)cc13)-c1ccc(Cl)cc1CC2 (centres undefined),3.69
9,CCCCN(CCCC)CC(O)c1cc2cc(Cl)cc(Cl)c2nc1-c1ccc(Cl)cc1 (centres undefined),2.32
10,CCCCN(CCCC)CC(O)c1cc(-c2ccc(OC)cc2)nc(-c2ccc(OC)cc2)c1 (centres undefined),2.17
11,CCCCN(CCCC)CC(O)c1cc(-c2ccccc2)nc2ccc(OC)cc12 (centres undefined),2.89
12,OC(CC1CCCCN1)c1cc(-c2ccccc2)nc2c1ccc1ccccc12 (centres undefined),3.05
13,CCCCNCC(O)c1cc(-c2ccccc2C(F)(F)F)nc(C(F)(F)F)c1 (centres undefined),3.78
14,CCCCN(CCCC)CC(O)c1cc(-c2ccc(Cl)cc2)nc2c(OC)ccc(OC)c12 (centres undefined),2.52
15,CCCCN(CCCC)CC(O)c1cc2cc(S(C)(=O)=O)ccc2c2cc(Cl)c(Cl)cc12 (centres undefined),3.74
16,CCCCNCC(O)c1cc(-c2ccc(Cl)cc2)nc2cc(Cl)c(OC)cc12 (centres undefined),3.88
17,Cc1ccc(-c2cc(C(O)CC3CCCCN3)c3cc(F)ccc3n2)cc1 (centres undefined),2.34
18,CCCCN(CCCC)CC(O)c1cc(-c2c(Cl)cccc2Cl)nc2c(Cl)cc(Cl)cc12 (centres undefined),2.41
19,CCCCN(CCCC)CC(O)c1cc2ccc(Cl)cc2c2cc(Cl)ccc12 (centres undefined),3.79
20,CCCCN(CCCC)CC(O)c1cc(Cl)c2nc(-c3ccccc3)ccc2c1 (centres undefined),2.51
21,CCCCNCCC(O)c1c2ccccc2c(Cl)c2cc(C(F)(F)F)ccc12 (centres undefined),3

row,SMILES,log(1/C)
1,CCCCN(CCCC)CC(O)c1cc2ccc(Br)cc2c2cc(Cl)sc12 (centres undefined),3.43
2,CCCCCN(CCCCC)CC(O)c1cccc2c1cc(Cl)c1ccccc12 (centres undefined),2.14
3,CCCCN(CCCC)CC(O)c1cc2cc(Cl)c(Cl)cc2c2cc(Cl)c(Cl)cc12 (centres undefined),4.18
4,CCCCCCCN(CCCCCCC)CC(O)c1cc2ccccc2c2cc(F)ccc12 (centres undefined),3.08
5,OC(CC1CCCCN1)c1cc2cc(Cl)cc(Cl)c2c2cc(Cl)ccc12 (centres undefined),4.46
6,CCCCN(CCCC)CC(O)c1c(C)c(-c2ccc(Cl)cc2Cl)nc2c(Cl)cc(Cl)cc12 (centres undefined),3.15
7,CCCCN(CCCC)CC(O)c1cc2ccc(Cl)cc2nc1-c1ccc(Cl)cc1 (centres undefined),2.2
8,CCCCN(CCCC)CC(O)c1cc2ccc(I)cc2c2cc(C(F)(F)F)ccc12 (centres undefined),3.72
9,CCCCCCN(CCCCCC)CC(O)c1cc2ccc(C(F)(F)F)cc2c2ccsc12 (centres undefined),2.49
10,CCCCCCCN(CCCCCCC)CC(O)c1cc2ccccc2c2ccc3ccccc3c12 (centres undefined),3.25
11,CCCCN(CCCC)CC(O)c1c(OC)c2cc(Br)ccc2c2ccc(Br)cc12 (centres undefined),3.94
12,CCCCCCCN(CCCCCCC)CC(O)c1cccc2c1cc(Cl)c1ccc(Cl)cc12 (centres undefined),2.96
13,CCCCCCCN(CCCCCCC)CC(O)c1cccc2cc3c(Cl)cccc3cc12 (centres undefined),2.44
14,CCCCN(CCCC)CC(O)c1cc2ccc(Br)cc2c2sccc12 (centres undefined),2.82
15,CCCCNCC(O)c1cc(-c2cccc(C(F)(F)F)c2)nc(-c2cccc(C(F)(F)F)c2)c1 (centres undefined),3.94
16,CCCCN(CCCC)CC(O)c1cc2cc(Cl)cc(Cl)c2c2cc(SC)ccc12 (centres undefined),3.88
17,CCCCCCN(CCCCCC)CC(O)c1cc(-c2ccc(OC)cc2)nc2cc(Cl)c(Cl)cc12 (centres undefined),3.35
18,CCCCN(CCCC)CC(O)c1cc2c(Cl)cc(Cl)cc2c2cc(C)sc12 (centres undefined),3.3
19,OC(CN1CCCCC1)c1cc(-c2ccc(Cl)cc2)nc2c(Cl)cc(Cl)cc12 (centres undefined),3.49
20,CCCCNCC(O)c1cc2ccc(C(F)(F)F)cc2c2ccsc12 (centres undefined),2.51
